From ChEMBL document CHEMBL4819114, “Discovery of a potent and selective Axl inhibitor in preclinical model” (Bioorg Med Chem, 2021)
In brackets after ≈: the same amount, converted by molar mass. Activity calls are given as the source filed them. No cut-off for these calls is given here.

How the values were obtained:
[1] = Metabolic stability in mouse liver microsomes assessed as residual ratio measured after 30 mins in presence of NADPH by LC-MS/MS analysis relative to absence of NADPH; format: ADME, Microsome; details: read-out: Stabilty
Outline: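 Incubation with mouse liver microsomes (0.5 mg/mL), 30 min at 37 °C, in 0.1 M potassium phosphate pH 7.4, 0.1 mM EDTA, 6 mM MgCl2 and an NADPH-generating system (β-NADP+, glucose-6-phosphate, G6P dehydrogenase). Quenched with acetonitrile/methanol (7:3) containing propranolol internal standard, then LC-MS/MS. Residual ratio with NADPH taken relative to without NADPH.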

[2] = Kinetic solubility of compound in PBS buffer at pH 7 incubated for 15 mins by HPLC-UV analysis
[3] = Toxicity in BALB/c mouse assessed as induction of necrosis in photoreceptor cells at 100 mg/kg, po administered for 14 days hematoxylin and eosin staining based assay; format: organism-based; details: in vivo, 336 h, time 14 day
Outline: (§1)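 Female BALB/cAJcl mice (n = 3 or 5/group) dosed orally once daily for 14 days at 100 mg/kg; controls untreated. Body weight tracked. At necropsy after dosing, eyes fixed in 3% glutaraldehyde/2.5% formalin, paraffin-embedded, sectioned, stained with hematoxylin-eosin, and the retina examined histopathologically.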

[4] = target: Hepatocyte growth factor receptor (Homo sapiens) (UniProt P08581); assay: Inhibition of c-Met (unknown origin)
[5] = target: T1, Tyrosine-protein kinase receptor TYRO3 (Homo sapiens) (UniProt Q06418); assay: Inhibition of Tyro3 (unknown origin)
T1 sequence (whole entry): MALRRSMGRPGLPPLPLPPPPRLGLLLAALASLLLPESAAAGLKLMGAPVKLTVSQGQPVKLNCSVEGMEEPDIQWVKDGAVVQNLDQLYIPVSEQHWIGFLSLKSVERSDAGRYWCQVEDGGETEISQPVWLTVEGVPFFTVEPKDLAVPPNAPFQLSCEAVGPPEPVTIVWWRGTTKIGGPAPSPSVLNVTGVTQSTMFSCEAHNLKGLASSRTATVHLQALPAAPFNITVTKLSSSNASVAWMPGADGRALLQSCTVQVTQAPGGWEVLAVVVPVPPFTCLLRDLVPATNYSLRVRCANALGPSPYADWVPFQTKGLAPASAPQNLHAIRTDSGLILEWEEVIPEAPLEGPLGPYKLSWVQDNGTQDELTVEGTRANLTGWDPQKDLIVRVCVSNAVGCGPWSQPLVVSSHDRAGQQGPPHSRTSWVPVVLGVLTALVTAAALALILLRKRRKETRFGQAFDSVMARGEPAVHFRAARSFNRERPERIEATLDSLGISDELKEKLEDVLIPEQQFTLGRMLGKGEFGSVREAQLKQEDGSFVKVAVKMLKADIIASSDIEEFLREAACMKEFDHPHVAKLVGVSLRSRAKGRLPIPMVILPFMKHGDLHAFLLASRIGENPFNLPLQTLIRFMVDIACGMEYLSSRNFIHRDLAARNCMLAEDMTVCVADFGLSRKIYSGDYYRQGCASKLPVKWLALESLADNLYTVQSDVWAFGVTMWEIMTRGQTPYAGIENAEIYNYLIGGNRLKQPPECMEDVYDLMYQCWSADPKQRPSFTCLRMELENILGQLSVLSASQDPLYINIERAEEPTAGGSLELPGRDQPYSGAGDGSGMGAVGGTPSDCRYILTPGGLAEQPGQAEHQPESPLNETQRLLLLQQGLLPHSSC

[6] = Toxicity in BALB/c mouse assessed as effect on body weight at 100 mg/kg, po administered for 14 days; format: organism-based; details: in vivo, 336 h, time 14 day; outline: as §1
[7] = target: Tyrosine-protein kinase Lck (Homo sapiens) (UniProt P06239); assay: Inhibition of LCK (unknown origin)
[8] = Cmax in CAnN.Cg-Foxnlnu/Cr1Crlj mouse at 30 mg/kg, po measured upto 24 hrs by LC-MS/MS analysis; format: ADME, organism-based; parameters: route oral, dose 30 mg/kg, time <=24; details: in vivo
Outline: (§2)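 Single oral dose in DMSO/Tween80/5% glucose (7:13:80, v/v/v) to female mice. Blood taken from retinal vein at 0.5, 1, 2, 8 and 24 h and spun to plasma. Plasma precipitated with 20 volumes acetonitrile/methanol (7:3) containing propranolol and niflumic acid internal standards, then analysed by LC-MS/MS. Cmax, tmax and AUC(0-24h) derived from mean plasma concentration.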

[9] = Tmax in CAnN.Cg-Foxnlnu/Cr1Crlj mouse at 10 mg/kg, po measured upto 24 hrs by LC-MS/MS analysis; format: ADME, organism-based; details: in vivo; outline: as §2
[10] = AUC (0 to 24 hrs) in CAnN.Cg-Foxnlnu/Cr1Crlj mouse at 10 mg/kg, po measured upto 24 hrs by LC-MS/MS analysis; format: ADME, organism-based; parameters: route oral, dose 10 mg/kg, time <=24; details: in vivo; outline: as §2
[11] = Tmax in CAnN.Cg-Foxnlnu/Cr1Crlj mouse at 30 mg/kg, po measured upto 24 hrs by LC-MS/MS analysis; format: ADME, organism-based; details: in vivo; outline: as §2
[12] = Tmax in CAnN.Cg-Foxnlnu/Cr1Crlj mouse at 100 mg/kg, po measured upto 24 hrs by LC-MS/MS analysis; format: ADME, organism-based; details: in vivo; outline: as §2
[13] = Cmax in CAnN.Cg-Foxnlnu/Cr1Crlj mouse at 100 mg/kg, po measured upto 24 hrs by LC-MS/MS analysis; format: ADME, organism-based; parameters: route oral, dose 100 mg/kg, time <=24; details: in vivo; outline: as §2
[14] = AUC (0 to 24 hrs) in CAnN.Cg-Foxnlnu/Cr1Crlj mouse at 100 mg/kg, po measured upto 24 hrs by LC-MS/MS analysis; format: ADME, organism-based; parameters: route oral, dose 100 mg/kg, time <=24; details: in vivo; outline: as §2
[15] = Cmax in CAnN.Cg-Foxnlnu/Cr1Crlj mouse at 10 mg/kg, po measured upto 24 hrs by LC-MS/MS analysis; format: ADME, organism-based; parameters: route oral, dose 10 mg/kg, time <=24; details: in vivo; outline: as §2
[16] = Toxicity in C3H mouse xenografted with mouse BaF3 cells assessed as effect on body weight at 1 to 10 mg/kg, po administered for 4 days and measured on day 4; details: in vivo, 96 h
[17] = AUC (0 to 24 hrs) in CAnN.Cg-Foxnlnu/Cr1Crlj mouse at 30 mg/kg, po measured upto 24 hrs by LC-MS/MS analysis; format: ADME, organism-based; parameters: route oral, dose 30 mg/kg, time <=24; details: in vivo; outline: as §2
BaF3 = assay: Antitumor activity against mouse BaF3 cells expressing Axl xenografted in C3H mouse assessed as reduction in tumor growth at 1 to 10 mg/kg, po administered for 4 days and measured on day 4; details: dose 1-10 mg/kg, time 4.0 day

Chain of Tyrosine-protein kinase Lck (Homo sapiens) (P06239 2-509 limits assumed): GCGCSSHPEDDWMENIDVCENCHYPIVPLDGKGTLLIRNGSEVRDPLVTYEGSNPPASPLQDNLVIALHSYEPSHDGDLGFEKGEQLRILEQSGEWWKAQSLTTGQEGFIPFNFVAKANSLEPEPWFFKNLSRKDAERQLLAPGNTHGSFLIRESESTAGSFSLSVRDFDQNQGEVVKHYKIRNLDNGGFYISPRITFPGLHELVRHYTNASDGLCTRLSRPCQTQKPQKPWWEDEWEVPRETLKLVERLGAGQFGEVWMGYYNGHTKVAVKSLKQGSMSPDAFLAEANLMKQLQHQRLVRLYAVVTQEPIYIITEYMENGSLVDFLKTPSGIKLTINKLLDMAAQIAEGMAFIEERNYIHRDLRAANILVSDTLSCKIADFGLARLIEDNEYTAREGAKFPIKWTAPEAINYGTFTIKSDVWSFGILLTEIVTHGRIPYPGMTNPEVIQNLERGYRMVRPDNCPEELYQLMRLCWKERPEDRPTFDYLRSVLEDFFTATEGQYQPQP
Chain of Hepatocyte growth factor receptor (Homo sapiens) (P08581 whole entry): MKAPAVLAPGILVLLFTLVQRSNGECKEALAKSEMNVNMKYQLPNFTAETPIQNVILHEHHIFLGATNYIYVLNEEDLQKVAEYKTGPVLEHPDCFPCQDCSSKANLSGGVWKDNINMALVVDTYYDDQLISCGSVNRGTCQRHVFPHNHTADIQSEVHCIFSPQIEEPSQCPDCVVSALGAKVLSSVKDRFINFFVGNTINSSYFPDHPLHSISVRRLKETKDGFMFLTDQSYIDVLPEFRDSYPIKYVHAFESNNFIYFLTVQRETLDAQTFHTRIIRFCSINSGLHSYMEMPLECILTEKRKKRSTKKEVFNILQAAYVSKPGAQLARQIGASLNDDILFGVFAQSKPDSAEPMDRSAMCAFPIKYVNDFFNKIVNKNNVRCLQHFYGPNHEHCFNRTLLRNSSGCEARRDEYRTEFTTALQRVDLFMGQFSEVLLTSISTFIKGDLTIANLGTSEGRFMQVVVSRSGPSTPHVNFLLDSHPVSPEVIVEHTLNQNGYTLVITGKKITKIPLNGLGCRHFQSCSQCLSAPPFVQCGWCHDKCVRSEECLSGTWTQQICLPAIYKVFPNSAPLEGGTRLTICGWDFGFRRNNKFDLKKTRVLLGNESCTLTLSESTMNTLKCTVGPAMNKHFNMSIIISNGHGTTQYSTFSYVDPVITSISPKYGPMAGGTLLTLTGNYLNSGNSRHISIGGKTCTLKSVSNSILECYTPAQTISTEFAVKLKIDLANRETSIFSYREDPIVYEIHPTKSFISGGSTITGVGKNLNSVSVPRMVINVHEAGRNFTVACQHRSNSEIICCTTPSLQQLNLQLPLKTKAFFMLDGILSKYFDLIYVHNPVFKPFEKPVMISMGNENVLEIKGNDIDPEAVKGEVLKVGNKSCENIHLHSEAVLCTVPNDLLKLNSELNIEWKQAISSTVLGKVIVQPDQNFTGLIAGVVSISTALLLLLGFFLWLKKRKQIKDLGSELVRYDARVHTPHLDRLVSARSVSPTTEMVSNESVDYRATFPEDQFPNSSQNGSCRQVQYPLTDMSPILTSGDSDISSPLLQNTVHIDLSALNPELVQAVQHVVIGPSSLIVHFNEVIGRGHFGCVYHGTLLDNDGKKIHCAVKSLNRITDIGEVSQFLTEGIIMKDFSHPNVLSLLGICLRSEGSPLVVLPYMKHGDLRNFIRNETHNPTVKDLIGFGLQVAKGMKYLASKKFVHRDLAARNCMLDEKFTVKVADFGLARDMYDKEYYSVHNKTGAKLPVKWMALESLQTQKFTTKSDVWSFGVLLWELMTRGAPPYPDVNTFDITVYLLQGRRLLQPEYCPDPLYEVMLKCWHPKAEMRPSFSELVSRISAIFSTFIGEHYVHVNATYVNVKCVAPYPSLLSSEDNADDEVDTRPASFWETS

Compound: CN1CCC(CC(=O)Nc2cc(Oc3ccc(NC(=O)c4cn(C5CC5)c(=O)n(-c5ccc(F)cc5)c4=O)cc3F)ccn2)CC1
- remaining at 0.5 h [1]: 78%
- solubility kinetic at 0.25 h [2]: 82 µM (≈ 51.7 µg/mL)

Compound: CC(C)n1cc(C(=O)Nc2cc(F)c(Oc3ccnc(NC(=O)N4CCC(N5CCN(C)CC5)CC4)c3)cc2F)c(=O)n(-c2ccc(F)cc2)c1=O
- Activity [3]: Toxic
- remaining at 0.5 h [1]: 86%
- inhibition [4]: Active
- inhibition [5]: Active
- solubility kinetic at 0.25 h [2]: 76 µM (≈ 54.8 µg/mL)
- Activity [6]: Non-Toxic
- inhibition [7]: Active

Compound: CN1CCC(CC(=O)Nc2cc(Oc3cc(F)c(NC(=O)c4cc5c(n(-c6ccccc6)c4=O)CCCC5=O)cc3F)ccn2)CC1
- remaining at 0.5 h [1]: 72%
- solubility kinetic at 0.25 h [2]: 50 µM (≈ 32.1 µg/mL)

Compound: CC(C)n1cc(C(=O)Nc2ccc(Oc3cc(NC(=O)N4CC(N5CCCC5)C4)ncn3)cc2)c(=O)n(-c2ccc(F)cc2)c1=O
- remaining at 0.5 h [1]: 1.3%
- solubility kinetic at 0.25 h [2]: 80 µM (≈ 50.3 µg/mL)

Compound: CN1CCN(C2CCN(C(=O)Nc3cc(Oc4cc(F)c(NC(=O)c5cc6c(n(-c7ccccc7)c5=O)CCCC6=O)cc4F)ccn3)CC2)CC1
- remaining at 0.5 h [1]: 78%
- solubility kinetic at 0.25 h [2]: 43 µM (≈ 30.6 µg/mL)

Compound: CC(C)n1cc(C(=O)Nc2ccc(Oc3ccnc(NC(=O)CN(C)C)c3)cc2)c(=O)n(-c2ccc(F)cc2)c1=O
- remaining at 0.5 h [1]: 19%
- solubility kinetic at 0.25 h [2]: 32 µM (≈ 17.9 µg/mL)

Compound: CN1CCC(CC(=O)Nc2cc(Oc3ccc(NC(=O)c4cn(C5CCCC5)c(=O)n(-c5ccc(F)cc5)c4=O)cc3F)ccn2)CC1
- remaining at 0.5 h [1]: 63%
- solubility kinetic at 0.25 h [2]: 70 µM (≈ 46.1 µg/mL)

Compound: CN1CCN(C2CCN(C(=O)Nc3cc(Oc4ccc(NC(=O)c5cn(C)c(=O)n(-c6ccc(F)cc6)c5=O)cc4)ncn3)CC2)CC1
- remaining at 0.5 h [1]: 99%
- solubility kinetic at 0.25 h [2]: 90 µM (≈ 59.2 µg/mL)

Compound: CN1CCC(CC(=O)Nc2cc(Oc3ccc(NC(=O)c4cc5c(n(-c6ccccc6)c4=O)CCCC5=O)c(F)c3)ccn2)CC1
- remaining at 0.5 h [1]: 75%
- solubility kinetic at 0.25 h [2]: 73 µM (≈ 45.5 µg/mL)

Compound: CN1CCC(CC(=O)Nc2cc(Oc3ccc(NC(=O)c4cc5c(n(-c6ccccc6)c4=O)CCCC5=O)cc3)ccn2)CC1
- remaining at 0.5 h [1]: 77%
- solubility kinetic at 0.25 h [2]: 77 µM (≈ 46.6 µg/mL)

Compound: CC(C)n1cc(C(=O)Nc2ccc(Oc3ccnc(NC(=O)CC4CCN(C)CC4)c3)cc2)c(=O)n(-c2ccc(F)cc2)c1=O
- remaining at 0.5 h [1]: 81%
- solubility kinetic at 0.25 h [2]: 80 µM (≈ 49.2 µg/mL)

Compound: CN1CCN(C2CCN(C(=O)Nc3cc(Oc4ccc(NC(=O)c5cn(C6CC6)c(=O)n(-c6ccc(F)cc6)c5=O)cc4)ncn3)CC2)CC1
- remaining at 0.5 h [1]: 87%
- solubility kinetic at 0.25 h [2]: 89 µM (≈ 60.9 µg/mL)

Compound: CC(C)n1cc(C(=O)Nc2ccc(Oc3cc(NC(=O)C4CC4)ncn3)cc2)c(=O)n(-c2ccc(F)cc2)c1=O
- remaining at 0.5 h [1]: 83%
- solubility kinetic at 0.25 h [2]: 6 µM (≈ 3.27 µg/mL)

Compound: CC(C)n1cc(C(=O)Nc2ccc(Oc3ccnc(NC(=O)CC4CCN(C)CC4)c3)cc2F)c(=O)n(-c2ccc(F)cc2)c1=O
- remaining at 0.5 h [1]: 76%
- solubility kinetic at 0.25 h [2]: 78 µM (≈ 49.3 µg/mL)

Compound: CN1CCC(CC(=O)Nc2cc(Oc3ccc(NC(=O)c4cc5c(n(-c6ccccc6)c4=O)CCCC5=O)cc3F)ccn2)CC1
- remaining at 0.5 h [1]: 71%
- solubility kinetic at 0.25 h [2]: 75 µM (≈ 46.8 µg/mL)

Compound: CC(C)n1cc(C(=O)Nc2ccc(Oc3cc(NC(=O)N4CC(N(C)C)C4)ncn3)cc2)c(=O)n(-c2ccc(F)cc2)c1=O
- remaining at 0.5 h [1]: 0.3%

Compound: CC(C)n1cc(C(=O)Nc2ccc(Oc3cc(NC(=O)N4CCCC4)ncn3)cc2)c(=O)n(-c2ccc(F)cc2)c1=O
- remaining at 0.5 h [1]: 59%
- solubility kinetic at 0.25 h [2]: 1 µM (≈ 0.574 µg/mL)

Compound: CC(C)n1cc(C(=O)Nc2ccc(Oc3cc(NC(=O)N4CCC4)ncn3)cc2)c(=O)n(-c2ccc(F)cc2)c1=O
- remaining at 0.5 h [1]: 79%
- solubility kinetic at 0.25 h [2]: 36 µM (≈ 20.1 µg/mL)

Compound: CN1CCN(C2CCN(C(=O)Nc3cc(Oc4ccc(NC(=O)c5cn(C6CCCC6)c(=O)n(-c6ccc(F)cc6)c5=O)cc4)ncn3)CC2)CC1
- remaining at 0.5 h [1]: 82%
- solubility kinetic at 0.25 h [2]: 80 µM (≈ 56.9 µg/mL)

Compound: CC(C)n1cc(C(=O)Nc2ccc(Oc3cc(NC(=O)N4CCC(N5CCN(C)CC5)CC4)ncn3)cc2)c(=O)n(-c2ccc(F)cc2)c1=O
- Cmax [8]: 3790 ng/mL
- Tmax [9]: 2 h
- AUC(0-t) [10]: 7290 ng·h/mL
- Activity [3]: Non-Toxic
- Tmax [11]: 2 h
- Tmax [12]: 2 h
- remaining at 0.5 h [1]: 88%
- Cmax [13]: 13500 ng/mL
- AUC(0-t) [14]: 72700 ng·h/mL
- inhibition [4]: inactive
- inhibition [5]: inactive
- solubility kinetic at 0.25 h [2]: 89 µM (≈ 61 µg/mL)
- Cmax [15]: 1580 ng/mL
- Activity [16]: Non-Toxic
- AUC(0-t) [17]: 18100 ng·h/mL
- Activity [6]: Non-Toxic
- inhibition [7]: inactive
- TGI (BaF3): Active

Compound: CC(C)n1cc(C(=O)Nc2ccc(Oc3cc(NC(=O)N4CC(O)C4)ncn3)cc2)c(=O)n(-c2ccc(F)cc2)c1=O
- remaining at 0.5 h [1]: 92%
- solubility kinetic at 0.25 h [2]: 83 µM (≈ 47.8 µg/mL)
